LEDGF integ inh = blocks HIV-1 LEDGF/p75-dependent DNA integration. TR-FRET IN-LEDGF/p75 DNA integration, Eu/Cy5. inhibition, % at 3.7 µM. 0.64% of 370,000 active. AID 743269;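 active = inhibition above the screen-wide mean plus 3 SD, cut at about 13% in these data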;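 also: signal is the Cy5 over europium emission ratio at 671 and 618 nm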
MBD2 DNA inh = inhibitors of human MBD2 binding to methylated oligonucleotide. inhibition, % at 4.4 µM. Q9UBB5. TR-FRET. 0.31% of 370,000 active; in the data active = inhibition above about 13%
Target sequence (Q9UBB5 whole entry, looked up): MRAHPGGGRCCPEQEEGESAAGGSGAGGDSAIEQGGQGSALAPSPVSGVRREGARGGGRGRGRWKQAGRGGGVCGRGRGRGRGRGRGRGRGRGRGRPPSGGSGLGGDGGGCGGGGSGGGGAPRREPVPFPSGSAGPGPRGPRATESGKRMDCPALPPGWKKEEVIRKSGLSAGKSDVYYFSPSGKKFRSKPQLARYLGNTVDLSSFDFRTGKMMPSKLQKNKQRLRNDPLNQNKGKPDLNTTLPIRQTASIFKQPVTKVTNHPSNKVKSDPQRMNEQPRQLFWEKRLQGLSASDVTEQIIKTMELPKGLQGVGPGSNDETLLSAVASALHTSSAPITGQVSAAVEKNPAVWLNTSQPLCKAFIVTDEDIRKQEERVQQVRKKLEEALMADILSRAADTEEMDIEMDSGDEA
ATG4B inh = ATG4B (human) cysteine protease inhibition. inhibition, % at 8.33 µM. Q9Y4P1. 0.51% of 340,000 active. ATG4B cleavage of LC3-PLA2, NBD-HPC fluorescence, 1 h; in the data active = inhibition above about 40%
CSN inh = inhibitors of human CSN-mediated cullin deneddylation; Q92905; Purified CSN, SCF-Nedd8-OG deneddylation, fluorescence polarization; 0.38% of 360,000 active; inhibition, % at 12.5 µM;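 active = pattern-corrected inhibition above about 35%, with an unprinted fluorescence ratio check between 0.5 and 1.5, limit read from the data, passing the limit was not always enough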
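Test system: purified human Csn5 enzyme expressed in HEK293T cells. Amount: 0.24 nM enzyme. Reagent: SCFSkp2-Nedd8OG substrate at 10 nM final. Schedule: 90 min incubation of compound, enzyme and substrate at room temperature. Detection: fluorescence polarization. Read-out: % inhibition of substrate cleavage by Csn5.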
UHRF1 MBD2 ctr = human UHRF1 methylated DNA binding inhibitors; UHRF1 binding to methylated oligo, TR-FRET; inhibition, % at 4.4 µM; 0.75% of 370,000 active; in the data active = inhibition above about 21%;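 also: UHRF1 SRA domain binding a hemimethylated CpG hairpin DNA probe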
rCAG RNA binder = molecules binding r(CAG) RNA repeats; r(CAG) RNA repeat, TO-PRO-1 dye displacement fluorescence; inhibition, % at 3 µM; 1.3% of 370,000 active; AID 651821;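 active = inhibition above the plate cutoff, the mean of all test compounds on that plate plus 3 SD, cut at about 35% in these data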;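 also: higher means more dye released from RNA so lower well fluorescence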
rCAG binder conf = r(CAG) RNA repeat binding, confirmation. TO-PRO-1 dye displacement fluorescence. inhibition, % at 3 µM. 70% of 4,300 active. shares compounds with rCAG RNA binder;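 active = inhibition above a per-plate cutoff, the mean inhibition of sample wells plus 3 SD, cut at about 35% in these data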;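 also: loss of TO-PRO-1 fluorescence as compound displaces dye from 1x1 AA loop RNA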
dCAG dye counter = counter-screen for rCAG RNA binders: DNA CAG dye complex inhibitors. shares compounds with rCAG RNA binder. d(CAG) DNA oligo TO-PRO-1 dye displacement, fluorescence. inhibition, % at 3 µM. 94% of 4,300 active. AID 652068;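 active = inhibition above its plate's cutoff, the mean test-well inhibition plus 3 SD, cut at about 4.8% in these data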;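 also: hits displace the dye from DNA and so lower well fluorescence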
dCAG dye DR = counter-screen for rCAG binders: inhibitors of DNA CAG TO-PRO-1 complex; shares compounds with rCAG RNA binder; DNA CAG/GTC duplex TO-PRO-1 dye displacement fluorescence; IC50, µM; 20% of 250 active; in the data active = IC50 below about 10 µM
Hits are given with their value; 0 = inactive; - = no result shown. Most compounds without a hit are left out; they make up all but 3.1% or so of the library.

SMILES	LEDGF integ inh	MBD2 DNA inh	ATG4B inh	CSN inh	UHRF1 MBD2 ctr	rCAG RNA binder	rCAG binder conf	dCAG dye counter	others
O=C(NCCc1nc2ccccc2n1CCOc1ccc2cccnc2c1)C1CCCCC1	0	0	-	-	0	-	-	-
CCN(CCNC(=O)[C@H]1C=C(OC)C(=O)C[C@H](c2ccccc2)[C@H]1C)C(C)=O	0	0	-	-	0	0	-	-
CC1=NN(c2nc(-c3ccc(C#N)cc3)cs2)C(=O)C1	0	0	0	-	0	0	-	-
Cc1ccc2c(c1C)NC(C(=O)O)C1CC=CC21 (stereo unspecified)	-	-	0	0	-	-	-	-
O=C(CSc1nnc(-c2ccccc2F)n1Cc1ccco1)Nc1ccccc1-c1ccccc1	0	0	-	-	0	0	-	-
CCN(c1ccccc1C)S(=O)(=O)c1nnc(NC(=O)c2ccco2)s1	0	0	0	0	0	41	0	6.9
COc1ccc(OCC(=O)Nc2cccc(C(=O)Nc3ccccc3C(=O)O)c2)cc1	0	0	0	0	0	51	62	17
Cc1cc(Br)cn2c(Cc3ccccc3C(F)(F)F)c(-c3ccc(F)cc3)nc12	0	0	-	-	0	55	43	11	dCAG dye DR=0
COc1cc(/C=C/c2sc3ccccc3[n+]2CCCS(=O)(=O)[O-])ccc1O	0	0	0	0	0	0	-	-
O=C(CN1c2ccccc2Sc2ccccc21)NNC(=S)Nc1ccc(Cl)cc1Cl	0	0	0	0	0	64	60	34
CSc1ccccc1NC(=O)Nc1cccc(Cl)c1	0	0	0	0	0	0	-	-
O=S1(=O)c2ccc(N3CCCC3)cc2Oc2ccccc2CN1Cc1cn(Cc2ccccc2C(F)(F)F)nn1	0	0	-	-	0	0	-	-
Cc1cccc(Cn2cc(COC(=O)NCC(C)C)nn2)c1	0	0	-	-	0	0	-	-
CCCCNC(=O)C[C@H]1C[C@@]2(C(=O)OC)C(=C[C@H](C(C)(C)C)O[C@@H]2C)N(Cc2cccc3ccccc23)C1=O	0	0	-	-	0	0	-	-
CS(=O)(=O)N(CC(=O)N1CCOCC1)c1cccc(F)c1	0	0	0	0	0	0	-	-
COC(=O)c1cc(-c2ccc(F)c(Cl)c2)c(=O)n2c1CCC2	0	0	-	-	0	0	-	-
NC(=O)C1CCN(c2ccnc(Cl)n2)CC1	0	0	-	-	0	-	-	-
O=C(CCN1C(=O)/C(=C/c2ccc(Cl)cc2)SC1=S)Nc1ccc(C(=O)O)cc1	0	0	0	0	0	0	-	-
Cc1c(CC(=O)N[C@@H](C)C(=O)O)c(=O)oc2c(C)c3occ(-c4ccccc4)c3cc12	0	0	0	0	0	38	50	15
Cc1ccc([N+](=O)[O-])cc1-c1ccc(/C=C(\C#N)c2[nH]nc(N)c2C#N)o1	0	0	0	0	0	84	63	47
O=C(Nc1ccc(F)cc1)OCc1cn(Cc2ccc(F)c(F)c2)nn1	0	0	-	-	0	0	-	-
Cc1c(CCC(=O)O)c(=O)oc2cc(OCc3cccc(Cl)c3)ccc12	0	0	0	0	0	38.4	35.7	9.1
Cc1ccccc1N1CCN(S(=O)(=O)c2nnc(NC(=O)c3ccco3)s2)CC1	0	0	0	0	0	43	72	26	dCAG dye DR=0
COc1ccc(O)c(C(=O)c2cnc3nc4ccccc4n3c2)c1	0	0	0	0	0	40	0	6.5
O=S(=O)(c1sccc1Br)n1c(CN2CCOCC2)nc2ccccc21	0	0	-	-	0	0	-	-
SMILES	LEDGF integ inh	MBD2 DNA inh	ATG4B inh	CSN inh	UHRF1 MBD2 ctr	rCAG RNA binder	rCAG binder conf	dCAG dye counter	others
COP(=O)(CC(=O)OC(C)(C)C)C(CC(C)C)NC(=O)OCc1ccccc1 (stereo unspecified)	0	0	-	-	0	0	-	-
Cc1ccc(S(=O)(=O)N2[C@@H](c3ccc(C(C)(C)C)cc3)C(C(=O)O)=CC[C@H]2c2ccc(C(C)C)cc2)cc1	0	0	0	0	0	90	74	44
COC(=O)C1CN(Cc2ccc(F)cc2)CCS(=O)(=O)N1Cc1ccccc1 (stereo unspecified)	0	0	-	-	0	0	-	-
CCc1nnc(NS(=O)(=O)c2ccc(NCc3cc(Cl)cc(Cl)c3O)cc2)s1	0	0	0	0	0	69.9	36.8	9.5
COc1ccc(/C=C2\SC(=S)N(NS(=O)(=O)c3ccccc3)C2=O)c(OC)c1	0	0	0	0	0	39	74	34	dCAG dye DR=0
Cc1ccc(OCCSc2nc3ccccc3n2CC(=O)O)c(C(C)C)c1	0	0	0	0	0	38.2	41.1	9.8
Cc1ccc(NC(=O)CN2C(=O)N/C(=C/c3ccc(C)o3)C2=O)cc1	0	0	0	0	0	0	-	-
CCN(c1cc(C)cc(C)c1)S(=O)(=O)c1nnc(NC(=O)c2ccco2)s1	0	0	0	0	0	39	38	10
Cc1ccc(N=C2S/C(=C/c3cccc(OCC(=O)O)c3)C(=O)N2C)cc1C	0	0	0	0	0	58	64	23
COc1cccc(N2CCN(CC(=O)NCc3ccco3)CC2)c1	0	0	-	-	0	0	-	-
COc1ccccc1/C=C1\SC(=S)N(NS(=O)(=O)c2ccc(C)cc2)C1=O	0	0	0	0	0	78	69	33
COc1ccc(/C=C2\SC(=S)N(NS(=O)(=O)c3ccc(C)cc3)C2=O)c(OC)c1	0	0	0	0	0	87	85	58
CC(C)C[C@@H]1COc2cc(Br)ccc2S(=O)(=O)N1Cc1cn(CCC2OCCO2)nn1	0	0	-	-	0	0	-	-
